In brackets after ≈: the same amount, converted by molar mass.
How the values were obtained:
P388 [1] = experiment: In vitro cytotoxicity was determined against P388 leukemia cells; type: functional; details: Mus musculus, read-out: ID50 (the source's name)
Procedure, shortened: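 P388 cells in exponential growth, RPMI 1640 with 2 mM glutamine, 10 μM 2-mercaptoethanol and 10% FCS, 5% CO2, 37 °C. Cells at 10^5 cells/mL. Drugs in distilled water added on day 0. Cells counted by Coulter counter after 96 h. ID50 (μg/mL, 50% inhibition of proliferation) estimated by regression of concentration/response data.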

L1210 [2] = experiment: Tested for cytotoxicity in the multiple tumor disk diffusion soft agar assay at the dose of 15 ug/disk against leukemia L1210; range is 450-500; type: functional, Mus musculus
Procedure, shortened: (§1)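 Soft agar disk diffusion: bottom layer 0.8% noble agar, top layer 0.47% noble agar, both in 1:1 CMRL-Fischer medium with 11% horse serum. Top layer seeded with 5×10^3 L1210 cells or 10^6 solid tumor cells (C38, PO3). Drug applied on a dried 6-mm filter-paper disk. Incubation 7-11 days. Inhibition zone measured by inverted microscope, in units (1 unit = 30 μm).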

P388 [3] = experiment: In vivo T/C (survival time treated/survival time control x 100) was determined against P388 leukemia cells at 40 mg/Kg; type: functional, Mus musculus
Procedure, shortened: (§2)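 B6D2 F1 mice, at least five per group, were inoculated ip on day 0 with 10^6 viable P388 cells (25 mL/kg). Compounds were dissolved in distilled water and given ip (25 mL/kg) daily on days 1–4. Mortality was checked daily, with necropsy of dead animals. T/C×100 was median survival, treated versus control. Survivors beyond 50 days counted as cured and were excluded from the median.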

[4] = Cytotoxicity in the multiple tumor disk diffusion soft agar assay at the dose of 15 ug/disk against solid tumor PO3; type: functional, Mus musculus; procedure, shortened: as §1
L1210 [5] = experiment: Cytotoxicity in the multiple tumor disk diffusion soft agar assay at the dose of 15 ug/disk against leukemia L1210; type: functional, Mus musculus; procedure, shortened: as §1
[6] = Cytotoxicity in the multiple tumor disk diffusion soft agar assay at the dose of 15 ug/disk against solid tumor C38.; type: functional, Mus musculus; procedure, shortened: as §1
L1210 [7] = experiment: Tested for cytotoxicity in the multiple tumor disk diffusion soft agar assay at the dose of 15 ug/disk against leukemia L1210; range is 450-525; type: functional, Mus musculus; procedure, shortened: as §1
[8] = Tested for cytotoxicity in the multiple tumor disk diffusion soft agar assay at the dose of 15 ug/disk against solid tumor PO3; U = […]; type: functional, Mus musculus; procedure, shortened: as §1
P388 [9] = experiment: In vivo T/C (survival time treated/survival time control x 100) was determined against P388 leukemia cells at 10 mg/Kg; type: functional, Mus musculus; procedure, shortened: as §2
[10] = Tested for cytotoxicity in the multiple tumor disk diffusion soft agar assay at the dose of 15 ug/disk against solid tumor C38; U = 32 uM; type: functional, Mus musculus; procedure, shortened: as §1
L1210 [11] = experiment: Tested for cytotoxicity in the multiple tumor disk diffusion soft agar assay at the dose of 15 ug/disk against leukemia L1210; range is 500-580; type: functional, Mus musculus; procedure, shortened: as §1
P388 [12] = experiment: In vivo T/C (survival time treated/survival time control x 100) was determined against P388 leukemia cells at 20 mg/Kg; type: functional, Mus musculus; procedure, shortened: as §2
[13] = Tested for cytotoxicity in the multiple tumor disk diffusion soft agar assay at the dose of 15 ug/disk against solid tumor PO3; range is 300-450; type: functional, Mus musculus; procedure, shortened: as §1
L1210 [14] = experiment: Tested for cytotoxicity in the multiple tumor disk diffusion soft agar assay at the dose of 15 ug/disk against leukemia L1210; type: functional, Mus musculus; procedure, shortened: as §1
L1210 [15] = experiment: Tested for cytotoxicity in the multiple tumor disk diffusion soft agar assay at the dose of 15 ug/disk against leukemia L1210; U = 32 uM; type: functional, Mus musculus; procedure, shortened: as §1
L1210 [16] = experiment: Tested for cytotoxicity in the multiple tumor disk diffusion soft agar assay at the dose of 15 ug/disk against leukemia L1210; range is 290-350; type: functional, Mus musculus; procedure, shortened: as §1
Mus musculus [17] = experiment: Tested for the change in body weight between day1 and 7 for murine solid tumor model B16 early stage that is subcutaneously implanted by the intravenous treatment at the dose of 1.25 mg/kg in 1-4 schedule; type: functional
Procedure, shortened: (§3)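 sc implant of 1 mm³ tumor fragment. MA 16/C in C3H mice, B16 in C57BL/6 mice, C26 in CD2F1 mice; 10 per group. iv dosing on days 1-4 at 10 mL/kg. Mice weighed daily. Killed day 14 (C26) or day 15 (MA 16/C, B16) and tumors weighed. T/C×100 from median tumor weight, treated vs control. Body weight change taken from day 1 to 7.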

Mus musculus [18] = experiment: Tested for the change in body weight between day1 and 7 for murine solid tumor model 3LL early stage that is intramuscularly implanted by the intravenous treatment at the dose of 2.5 mg/kg in 1-4 schedule
Mus musculus [19] = experiment: Tested for medium tumor weight of treated /control animals x 100 (% T/C) for murine solid tumor model C26 early stage that is subcutaneously implanted by the intravenous treatment at the dose of 2.5 mg/kg in 1-4 schedule; type: functional; procedure, shortened: as §3
Mus musculus [20] = experiment: In vivo total number of survivors was determined against L1210 Leukemia cells out of 8 mouse at 50 day; type: functional, Leukemia cell
Procedure, shortened: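 B6D2 F1 mice, at least five per group, were inoculated ip on day 0 with 10^5 viable L1210 cells (25 mL/kg). Compounds were dissolved in distilled water and given ip (25 mL/kg) on days 1–4. Deaths were checked daily, with necropsy to separate tumor from toxic death. T/C×100 was median survival of treated over controls. Mice surviving over 50 days counted as cured and were excluded from the median.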

Mus musculus [21] = experiment: Tested for the change in body weight between day1 and 7 for murine solid tumor model C26 early stage that is subcutaneously implanted by the intravenous treatment at the dose of 2.5 mg/kg in 1-4 schedule; type: functional
Procedure, shortened: (§4)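 Mice given sc 1 mm³ tumor fragment: C26 in CD2F1 mice, MA 16/C in C3H mice (tumors passaged in strain of origin), 10 per group. Drug given iv days 1–4 at 10 mL/kg. Animals weighed daily and watched for toxicity. Body-weight change taken from day 1 to day 7. Killed day 14 (C26) or 15 (MA 16/C).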

Mus musculus [22] = experiment: Tested for medium tumor weight of treated /control animals x 100 (% T/C) for murine solid tumor model MA 16/C early stage that is subcutaneously implanted by the intravenous treatment at the dose of 2.5 mg/kg in 1-4 schedule; type: functional; procedure, shortened: as §3
Mus musculus [23] = experiment: Tested for mean number of metastases in treated/control animals x 100 (% T/C) for murine solid tumor model 3LL early stage that is intramuscularly implanted by the intravenous treatment at the dose of 2.5 mg/kg in 1-4 schedule
Mus musculus [24] = experiment: Tested for the change in body weight between day1 and 14 for murine solid tumor model 3LL advanced stage that is intramuscularly implanted by the intravenous treatment at the dose of 2.5 mg/kg in 7-10 schedule
Mus musculus [25] = experiment: Tested for medium tumor weight of treated /control animals x 100 (% T/C) for murine solid tumor model 3LL advanced stage that is subcutaneously implanted by the intravenous treatment at the dose of 2.5 mg/kg in 1-4 schedule; type: functional
Mus musculus [26] = experiment: Tested for the change in body weight between day1 and 7 for murine solid tumor model MA 16/C early stage that is subcutaneously implanted by the intravenous treatment at the dose of 2.5 mg/kg in 1-4 schedule; type: functional; procedure, shortened: as §4
Mus musculus [27] = experiment: Tested for medium tumor weight of treated /control animals x 100 (% T/C) for murine solid tumor model B16 early stage that is subcutaneously implanted by the intravenous treatment at the dose of 1.25 mg/kg in 1-4 schedule; type: functional; procedure, shortened: as §3

Row | SMILES | IC50 (P388 [1]) | T/C x100 (P388 [3]) | Cytotoxicity [4] | Cytotoxicity (L1210 [5]) | Cytotoxicity [6] | Cytotoxicity [8] | Cytotoxicity [10] | further results
1 | CCN(CC)CCCNc1ncc(C)c2c1c1c3ccc(OC)cc3ccc1n2C | 0.75 µg/mL (≈ 1.85 µM) | 143 | 375 U | 400 U | 325 U | – | – | Cytotoxicity (L1210 [2]): 450 U
2 | COc1ccc2c(ccc3[nH]c4c(C)cnc(NCC(C)CN(C)C)c4c32)c1 (stereo unspecified) | 0.55 µg/mL (≈ 1.46 µM) | 151 | 375 U | 425 U | 425 U | – | – | Cytotoxicity (L1210 [7]): 450 U
3 | Cc1cnc(NCCCN(C)C)c2c3ccc4ccccc4c3n(C)c12 | 0.375 µg/mL (≈ 1.08 µM) | – | – | 450 U | – | 325 U | 480 U | T/C x100 (P388 [9]): 119; Cytotoxicity (L1210 [11]): 500 U
4 | Cc1c[nH]c(NCCCN(C)C)c2c3ccc4c(O)cccc4c3nc1-2 | 0.05 µg/mL (≈ 0.143 µM) | – | – | 450 U | 400 U | – | – | T/C x100 (P388 [12]): 169; Cytotoxicity [13]: 300 U; Cytotoxicity (L1210 [14]): 500 U
5 | COc1cccc2c1ccc1c3c(NCCCN(C)C)ncc(C)c3n(C)c21 | 0.75 µg/mL (≈ 1.99 µM) | 130 | – | – | – | 275 U | 675 U | Cytotoxicity (L1210 [15]): 375 U; Cytotoxicity (L1210 [16]): 290 U
6 | CCN(CC)CCCNc1nccc2c(C)c3[nH]c4ccc(OC)cc4c3c(C)c12 [RETELLIPTINE] | – | – | – | – | – | – | – | Change in weight (Mus musculus [17]): 1 g; Change in weight (Mus musculus [18]): -1.4 g; T/C (Mus musculus [19]): 0%; Survivors (Mus musculus [20]): 3; Change in weight (Mus musculus [21]): -2.1 g; T/C (Mus musculus [22]): 4%; T/C (Mus musculus [23]): 0%; Change in weight (Mus musculus [24]): 0 g; T/C (Mus musculus [25]): 40%; Change in weight (Mus musculus [26]): -2.2 g; T/C (Mus musculus [27]): 26%
